Tests used:
[1] = target: S-adenosylmethionine decarboxylase (Homo sapiens) (UniProt P17707); experiment: Inhibition of Inhibition of human form of S-adenosyl-methionine decarboxylase enzyme (AdoMet-DC); parameters: concentration or dose not given beside the values; settings: concentration not given here
[2] = target: T1, Ornithine decarboxylase (Homo sapiens) (UniProt P11926); experiment: Inhibition of ornithine decarboxylase (ODC); parameters: concentration or dose not given beside the values; settings: concentration not given here
T1 sequence (whole entry): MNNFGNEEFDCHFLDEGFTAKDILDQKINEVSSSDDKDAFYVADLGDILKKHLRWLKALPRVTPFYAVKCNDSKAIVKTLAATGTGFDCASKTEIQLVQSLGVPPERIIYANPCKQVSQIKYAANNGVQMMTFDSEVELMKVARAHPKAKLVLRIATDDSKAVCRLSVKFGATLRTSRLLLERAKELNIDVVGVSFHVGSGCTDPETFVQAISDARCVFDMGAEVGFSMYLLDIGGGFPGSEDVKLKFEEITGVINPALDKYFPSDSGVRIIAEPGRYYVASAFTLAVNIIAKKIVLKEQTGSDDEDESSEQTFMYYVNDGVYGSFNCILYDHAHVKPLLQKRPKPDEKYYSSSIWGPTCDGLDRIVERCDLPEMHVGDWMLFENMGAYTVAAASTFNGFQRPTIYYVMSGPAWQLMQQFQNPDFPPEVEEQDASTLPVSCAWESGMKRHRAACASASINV

[3] = target: T2, Diamine acetyltransferase 1 (Homo sapiens, UniProt P21673); experiment: Effect of 10 uM on spermine/spermidine-N-acetyltransferase (SSAT) induction in non-SCLC cells; type: cell-based
T2 sequence (P21673 whole entry): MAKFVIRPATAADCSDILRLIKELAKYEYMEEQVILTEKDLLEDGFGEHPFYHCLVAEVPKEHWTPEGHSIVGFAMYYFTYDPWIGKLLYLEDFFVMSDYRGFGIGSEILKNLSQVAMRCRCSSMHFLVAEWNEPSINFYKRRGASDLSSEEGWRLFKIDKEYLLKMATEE
Procedure, shortened: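 NCI H157 non-small-cell lung tumor cells were exposed to 10 μM analogue. SSAT activity was assayed and expressed as pmol product/mg protein/min, then as fold increase over untreated control cells.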

[4] = test system: NCI-H157; experiment: Effect of exposure of H157 non-SCLC (<10 uM) for 96-h, and accumulation of compound was determined; type: functional, Homo sapiens
[5] = test system: NCI-H157; experiment: Effect of exposure of H157 non-SCLC to compound (<10 uM) for 96-h, on natural polyamines and accumulation of the compound; Decrease; type: functional, cell-based; settings: Homo sapiens
Procedure, shortened: (§1)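 H157 non-SCLC cells were treated with 10 μM analogue. Cellular putrescine, spermidine and spermine, plus the intracellular analogue, were quantified and compared with untreated control cells.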

[6] = test system: NCH82; experiment: Cytokinetic effects on H82 small-cell lung tumor line (SCLC) after 96-h treatment; type: functional, Homo sapiens
[7] = test system: NCI-H157; experiment: (§2) Effect of exposure of H157 non-SCLC to compound (<10 uM) for 96-h, on natural polyamines and accumulation of the compound; No significant change; type: functional, cell-based; settings: Homo sapiens
Procedure, shortened: as §1

[8] = test system: NCI-H157; experiment: as §2; type: functional, cell-based; settings: Homo sapiens; remark: listed apart in the source
[9] = test system: Trypanosoma brucei; experiment: In vitro growth Inhibitory activity against LAB 110 Strain of Trypanosoma brucei; type: functional, organism-based
Procedure, shortened: (§3)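 In vitro growth inhibition was run against T. b. brucei LAB EATRO 110 and T. b. rhodesiense KETRI 243, KETRI 243 As-10-3 and KETRI 269. […] ">100" means no appreciable inhibition up to the highest concentration tested.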

[10] = test system: Trypanosoma brucei; experiment: In vitro growth Inhibitory activity against K243 Strain of Trypanosoma brucei.; type: functional, organism-based
Procedure, shortened: as §3

[11] = target: T2, Diamine acetyltransferase 1; experiment: Inhibitory activity of compound against SSAT extracted from superinduced H157 cells; type: cell-free
Procedure, shortened: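 SSAT came from crude extracts of superinduced H157 cells and was assayed at saturating spermidine.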

[12] = test system: NCI-H157; experiment: Activity against H157 non-SCLC cells in culture; type: functional, cell-based; settings: Homo sapiens
[13] = test system: NCI-H157; experiment: BENSpm level in NCI H157 non-SCLC tumor cells following 24-h treatment with 10 uM of compound( Values in parentheses are control values); type: functional, Homo sapiens
Procedure, shortened: (§4)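 NCI H157 non-SCLC cells were exposed to 10 μM analogue alongside untreated controls. Cellular polyamines and analogue were quantified. SSAT activity was assayed in the cells and reported as pmol product/mg protein/min.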

[14] = test system: NCI-H157; experiment: Spermine/Spermidine-N1-acetyltransferase activity in NCI H157 non-SCLC tumor cells following 24-h treatment with 10 uM of compound.( Values in parentheses are control values); type: functional, Homo sapiens
Procedure, shortened: as §4

[15] = test system: NCI-H157; experiment: Spermine level in NCI H157 non-SCLC tumor cells following 24-h treatment with 10 uM of compound( Values in parentheses are control values); type: functional, Homo sapiens
Procedure, shortened: as §4

[16] = test system: NCI-H157; experiment: Putrescine level in NCI H157 non-SCLC tumor cells following 24-h treatment with 10 uM of compound( Values in parentheses are control values); type: functional, Homo sapiens
Procedure, shortened: as §4

[17] = test system: NCI-H157; experiment: CHENSpm level in NCI H157 non-SCLC tumor cells following 24-h treatment with 10 uM of compound( Values in parentheses are control values); type: functional, Homo sapiens
Procedure, shortened: as §4

[18] = test system: NCI-H157; experiment: Spermidine level in NCI H157 non-SCLC tumor cells following 24-h treatment with 10 uM of compound( Values in parentheses are control values); type: functional, Homo sapiens
Procedure, shortened: as §4

[19] = Half-life period as determined by N-deethylation and stepwise removal of aminopropyl equivalents; type: ADME
[20] = test system: Trypanosoma brucei; experiment: in vivo growth inhibition of Trypanosoma brucei was determined; type: functional, organism-based

Compound | inhibition [1] | inhibition [2] | Induction [3] | Amount [4] | Effect on polyamine pools [5] | further results
CCNCCCNCCCNCCCNCC1CCCC1 | > 50% | > 50% | > 500 | >20 nM (mg of protein)-1 | Decrease | 
CCNCCCNCCCN1CCCCCC1 |  |  | < 50 |  |  | Effect [6]: 0; Effect on polyamine pools [7]: No significant change
CCNCCCNCCCNCCCNCC1CCC1 |  | > 50% | > 500 | >20 nM (mg of protein)-1 | Decrease | 
CCNCCCNCCCCCCCNCCCNCC1CCCCCC1 | < 50% | < 50% | 0 | <20 nM (mg of protein)-1 |  | NC [8]: No significant change
C(CCCNCCCNCC1CCCCCC1)CCCNCCCNCC1CCCCCC1 |  |  | 0 |  |  | NC [8]: No significant change
CCNCCCN[C@@H]1CCC[C@H](N)CC1 |  |  |  |  |  | IC50 [9]: > 100 µM; IC50 [10]: > 100 µM
N[C@@H]1C=C[C@H](NCCCNCC2CC2)C1 |  |  |  |  |  | IC50 [9]: > 100 µM; IC50 [10]: > 100 µM
C#CCNCCCNCCCNCCCNCC |  | < 50% | > 500 |  | Decrease | IC50 [11]: 40 µM; IC50 [12]: 1.1 µM
CCNCCCNCCCNCCCNCC [BIS(ETHYL)NORSPERMINE] | > 50% | > 50% | > 500 | >20 nM (mg of protein)-1 | Decrease | Polyamine level [13]: 36.07; Activity [14]: 148141 (pM of product) min-1 (mg of protein)-1; Polyamine level [15]: 0.51; Polyamine level [16]: 0; Polyamine level [17]: 0; Polyamine level [18]: 0; half-life [19]: 1.22 h
CCNCCCCNCCCNCC | < 50% | > 50% | > 50 | >20 nM (mg of protein)-1 | Decrease | 
C[S+](C[C@@H]1O[C@H](n2cnc3c(N)ncnc32)[C@@H](O)[C@H]1O)C1C=CC(ON)C1 (some centres undefined) |  |  |  |  |  | IC50 [20]: 0.9 µM
CCNCCCNCCCNCCCNCC1CCC(Br)CC1 (centres undefined) | < 50% | < 50% | < 50 | >20 nM (mg of protein)-1 | Decrease | 
CCNCCCNCCCNC1CCCCCC1 |  | < 50% | > 50 |  | Decrease | 

Source: ChEMBL document CHEMBL1134460, “Terminally alkylated polyamine analogues as chemotherapeutic agents” (J Med Chem, 2001)
